# Test results taken from ChEMBL document CHEMBL3244072, “Synthesis and antiviral and enzymatic studies of certain 3-deazaguanines and their imidazolecarboxamide precursors” (J Med Chem, 1978).
# Calls of active or inactive are those of the source. The calls are words filed in the database; no cut-off is given here.
# Key:
# KB [1] = test: Antiviral activity against Adenovirus type 3 infected in human KB cells assessed as inhibition of virus-induced cytopathic effect after 72 hrs relative to control; type: functional, cell-based; conditions: Human adenovirus 3
# Method in brief: (§1)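 Cell monolayers (18-24 h) infected with 320 CCID50 of virus; compound added within 15 min at half-log dilutions from 1000 to 1 μg/mL. After 72 h at 37 °C, CPE and cytotoxicity scored microscopically (0-4). Virus rating = sum of (control CPE − treated CPE) over drug levels, halved at any level showing toxicity.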
# Human alphaherpesvirus 1 = test: Antiviral activity against HSV1 infected in human KB cells assessed as inhibition of virus-induced cytopathic effect after 72 hrs relative to control; type: functional, organism-based; method in brief: as §1
# Human respirovirus 3 = test: Antiviral activity against Parainfluenza virus 3 infected in human KB cells assessed as inhibition of virus-induced cytopathic effect after 72 hrs relative to control; type: functional, organism-based; method in brief: as §1
# KB [2] = test: Antiviral activity against Rhinovirus type 13 infected in human KB cells assessed as inhibition of virus-induced cytopathic effect after 72 hrs relative to control; type: functional, cell-based; conditions: Human rhinovirus A13; method in brief: as §1
# Mus musculus [3] = test: Toxicity in Influenza B virus Lee infected Swiss-Webster mouse assessed as mortality at 100 mg/kg, po qd for 9 days; type: organism-based; set-up: dose 100 mg/kg, route oral; conditions: in vivo, 216 h
# Mus musculus [4] = test: Toxicity in Influenza B virus Lee infected Swiss-Webster mouse assessed as mortality at 50 mg/kg, po qd for 9 days; type: organism-based; set-up: dose 50 mg/kg, route oral; conditions: in vivo, 216 h
# Mus musculus [5] = test: Toxicity in Influenza B virus Lee infected Swiss-Webster mouse assessed as mortality at 12.5 mg/kg, po qd for 9 days; type: organism-based; set-up: dose 12.5 mg/kg, route oral; conditions: in vivo, 216 h
# Influenza B virus [6] = test: Antiviral activity against Influenza B virus Lee infected in Swiss-Webster mouse assessed as host mean survival days at 100 mg/kg, po qd for 9 days; type: functional, B/Lee/1940
# Influenza B virus [7] = test: Antiviral activity against Influenza B virus Lee infected in Swiss-Webster mouse assessed as host mean survival days at 50 mg/kg, po qd for 9 days; type: functional, B/Lee/1940
# Influenza B virus [8] = test: Antiviral activity against Influenza B virus Lee infected in Swiss-Webster mouse assessed as host mean survival days at 12.5 mg/kg, po qd for 9 days; type: functional, B/Lee/1940
# Influenza B virus [9] = test: Antiviral activity against Influenza B virus Lee infected in Swiss-Webster mouse assessed as host mean survival days at 3.1 mg/kg, po qd for 9 days; type: functional, B/Lee/1940
# Ehrlich [10] = test: Inhibition of adenine nucleotide biosynthesis in mouse EAC assessed as [14C]hypoxanthine incorporation at 1 mM after 60 mins by TLC analysis; type: functional; conditions: 1 h
# Method in brief: (§2)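 Ehrlich ascites tumor cells (about 6 × 10^6 cells/mL) preincubated 20 min at 37 °C with or without 1 mM compound. [14C]hypoxanthine (55 μCi/μmol) then added to 0.1 mM final for 60 min. Label in adenine or guanine nucleotides of the acid-soluble fraction measured by TLC; inhibition calculated against untreated cells.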
# Ehrlich [11] = test: Inhibition of guanine nucleotide biosynthesis in mouse EAC assessed as [14C]hypoxanthine incorporation at 1 mM after 60 mins by TLC analysis; type: functional; conditions: 1 h; method in brief: as §2
# Candida albicans = test: Antimicrobial activity against Candida albicans at 0.4 umol/mL by broth microdilution method; type: functional, organism-based
# Method in brief: (§3)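 Broth dilution in defined medium against clinical isolates of each organism.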
# Epidermophyton floccosum = test: Antimicrobial activity against Epidermophyton floccosum at 0.4 umol/mL by broth microdilution method; type: functional, organism-based; method in brief: as §3
# Microsporum canis = test: Antimicrobial activity against Microsporum canis at 0.4 umol/mL by broth microdilution method; type: functional, organism-based; method in brief: as §3
# Pseudomonas aeruginosa = test: Antimicrobial activity against Pseudomonas aeruginosa at 0.4 umol/mL by broth microdilution method; type: functional, organism-based; method in brief: as §3
# Staphylococcus aureus = test: Antimicrobial activity against Staphylococcus aureus at 0.4 umol/mL by broth microdilution method; type: functional, organism-based; method in brief: as §3
# [12] = test system: Trichophyton mentagrophytes; test: Antimicrobial activity against Trichophyton mentagrophytes at 0.4 umol/mL by broth microdilution method; type: functional, organism-based; method in brief: as §3
compound,measurement,setting,value
N#CCc1[nH]cnc1C(N)=O,Activity,KB [1],Active
same,Activity,Human alphaherpesvirus 1,Active
same,Activity,Human respirovirus 3,Active
same,Activity,KB [2],Active
same,Activity,Mus musculus [3],Non-toxic
same,Activity,Mus musculus [4],Non-toxic
same,Activity,Mus musculus [5],Non-toxic
same,Time,Influenza B virus [6],0.118 days
same,Time,Influenza B virus [7],>0.3 days
same,Time,Influenza B virus [8],>0.3 days
same,Time,Influenza B virus [9],0.23 days
same,inhibition at 1000 µM,Ehrlich [10],8%
same,inhibition at 1000 µM,Ehrlich [11],39%
same,Activity,Candida albicans,inactive
same,Activity,Epidermophyton floccosum,inactive
same,Activity,Microsporum canis,inactive
same,Activity,Pseudomonas aeruginosa,inactive
same,Activity,Staphylococcus aureus,inactive
same,Activity,[12],inactive
